Rows were chosen to be rich in hits. Some 2.4% of all compounds tested hit in one or more screens of this group.
HIV Env fusion – HIV envelope-mediated fusion inhibition | inhibition, % at 12.3 µM | 360,000 tested, 1.1% active | HeLa-JRFL Env/CEM21 cell fusion, luciferase | AID 651610;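 active means mean replicate inhibition score of at least 50 and every replicate individually at or above 50; inconclusive means only one of the two criteria met; inactive means mean below 50 and not all replicates reaching 50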;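 further: 0% = plate neutral controls and 100% = maraviroc near 300 nM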
Cneo AK release – Cryptococcus neoformans lysis via adenylate kinase release; C. neoformans lysis, adenylate kinase release luminescence, 4 h; normalised: neutral wells 0, clomiphene wells 100; lysis activity, % at 15 µM; 360,000 tested, 0.2% active;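 active means mean lysis activity across replicates of at least 80%, whatever share of replicates individually reach that level; inactive means mean lysis activity below 80%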
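Test system: log-phase Cryptococcus neoformans yeast cells. Input: 5 × 10^6 yeast cells/mL. Medium: fresh YPD growth medium. Doses: single dose. Incubation: static 4 h at 37 °C with compound, 1 h detection. Measured by: luminescent adenylate kinase detection reagent. Read-out: signal increase indicating cell lysis. Benchmarks: Clomiphene.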
Rtt109 HAT inh – inhibitors of Candida albicans Rtt109/Vps75 histone acetyltransferase; purified Rtt109/Vps75, ThioGlo CoA-SH fluorescence, 4 h; inhibition, % at 34.9 µM; AID 540336; 330,000 tested, 0.16% active; Q5AAJ8;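 active means inhibition of at least 50% in every replicate; inconclusive means best replicate reaches 50% inhibition but some replicates fall short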
Target sequence (Q5AAJ8 whole entry, looked up): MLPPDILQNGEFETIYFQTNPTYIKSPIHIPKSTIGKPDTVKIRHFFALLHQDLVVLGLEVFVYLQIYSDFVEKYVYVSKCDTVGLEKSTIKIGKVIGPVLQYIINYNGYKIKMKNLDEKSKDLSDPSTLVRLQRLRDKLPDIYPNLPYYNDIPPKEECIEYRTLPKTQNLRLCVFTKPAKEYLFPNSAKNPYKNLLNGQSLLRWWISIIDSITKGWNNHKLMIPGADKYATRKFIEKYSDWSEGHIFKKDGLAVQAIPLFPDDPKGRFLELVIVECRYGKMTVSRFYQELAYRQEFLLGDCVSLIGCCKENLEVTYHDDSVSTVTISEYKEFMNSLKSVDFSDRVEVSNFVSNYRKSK
miR122 inh – inhibitors of miR-122 in Huh7 cells; Huh7 miR-122 Renilla luciferase sensor, 48 h; neutral wells = 0, positive control = 100; activation (reporter increase), % at 12.5 µM; 340,000 tested, 0.3% active;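 active means mean replicate activation score at least 90 and every replicate individually at or above 90; inconclusive means only one of the two criteria met; inactive means neither criterion met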;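 further: higher luciferase means less miR-122 activity so hits act as miR-122 inhibitors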
dFosB activator – enhances mouse delta FosB homodimer DNA binding; 340,000 tested, 0.99% active; purified delta FosB, TAMRA-CDK5 oligo fluorescence polarization; percent of positive-control signal above neutral wells; activation, % at 25 µM;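 active means mean activation above about 17%, with every replicate also reaching it, limit read from the data, passing the limit was not always enough; inconclusive means only one of the two conditions met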
GSIS activator – primary screen for activators of insulin secretion dependent on glucose, INS-1E cells, GLuc reporter luminescence; INS-1E GLuc reporter insulin secretion, 2-3 h; activation, % at 16.6 µM; 370,000 tested, 0.61% active; AID 743287;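 active means lowest replicate activation of at least 40%, so every replicate reaches that level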;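 further: 0% = median of neutral control wells and 100% = median of IBMX positive control wells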
* hit, by the source's call; ? = inconclusive; nt = no result given; [ ] = another dose, or the depositor's remark.

SMILES	HIV Env fusion	Cneo AK release	Rtt109 HAT inh	miR122 inh	dFosB activator	GSIS activator
COCC(=O)N1[C@H](CO)[C@@H](c2ccccc2)C12CN(C(=O)c1cccnc1)C2	nt	nt	nt	nt	nt	13
O=C(Nc1ccc2c(c1)OCCO2)c1ccccn1	29	-8	nt	-6	-12	8
N/C(=N\OC(=O)COc1ccc(Cl)cc1)c1cccnc1	nt	2	-2	-6	-1	-7
Nc1ccc(Cn2ccc3c4c(N)nc(N)nc4ccc32)cc1	29	nt	-2	3	158*	5
CCOc1ncccc1C(=O)Nc1ccc(S(=O)(=O)Nc2nccs2)cc1	5	-1	2	37	-9	86*
CCN1C(=O)[C@H]2[C@H]3CN=C(SCc4ccc(C#N)cc4)N3[C@@](Cc3ccccc3)(C(=O)OC)[C@H]2C1=O	-16	0	5	-5	-1	-6
C[C@H]1CCCCO[C@H](CN(C)Cc2ccc(C(F)(F)F)cc2)[C@@H](C)CN([C@@H](C)CO)C(=O)c2cc(NC(=O)c3ccccc3)ccc2O1	59*[16.7 µM]	0	nt	9[16.7 µM]	nt	-23
CC=Cc1ccc2n(c1=O)C[C@@H]1[C@@H](CO)[C@H](C(=O)NCCC)N(C(=O)CC)[C@H]21 (mixture of isomers)	nt	-2	nt	4[16.7 µM]	nt	5
COCc1cn(CC[C@@H]2CC[C@@H](NC(=O)Nc3ccc(OC)cc3)[C@@H](CO)O2)nn1	1[16.7 µM]	0	nt	nt	nt	5
CCOc1ccc2nc(NCCNC(=O)Nc3ccccc3)c(C#N)cc2c1	-73	-1	-19	-22	14	200*
CNC(=O)C[C@H]1CC[C@@H]2[C@@H](COc3ccc(NC(=O)c4ccccc4Cl)cc3C(=O)N2C)O1	-10[16.7 µM]	12	nt	0[16.7 µM]	nt	1
O=C1NC[C@@H](CCCCN2C[C@H](Cc3ccc(O)cc3)N(Cc3ccccc3)C(=O)C2=O)N(CCc2ccc(O)cc2)C1=O	57*	nt	nt	nt	nt	4
CCOc1ccccc1CN(Cc1ccco1)S(=O)(=O)c1ccc(-n2cnnn2)c(OC)c1	nt	1	-3	138*	-5	0
O=C(Nc1cccc(C(=O)O)c1)Nc1ccc2c(c1)OCO2	83*	-12	26	3	-5	10
COc1cc2nc(N(CCN(C)C)C(=O)c3ccc4ccccc4c3)sc2cc1OC	nt	3	-1	-1	0	nt
CCCCNC(=O)CSc1nc2ccccc2n1S(=O)(=O)c1ccc(Br)cc1	nt	nt	-1	nt	5	11
C[C@@H]1CCCCO[C@@H](CN(C)Cc2ccc(C(F)(F)F)cc2)[C@@H](C)CN([C@@H](C)CO)C(=O)c2cc(NC(=O)NC3CCCCC3)ccc2O1	9[16.7 µM]	2	nt	0[16.7 µM]	nt	-14
O=C(C1CCC1)N1[C@@H](CO)[C@@H](c2ccccc2)C12CN(Cc1ccccc1)C2	nt	nt	nt	nt	nt	-16
CCOC(=O)Cn1c(=O)n(Cc2ccccc2)c(=O)c2cccnc21	-12	-1	-2	-3	-12	179*
CCOc1ncccc1C(=O)OCc1ccc(C#N)cc1	-117	nt	15	nt	7	55*
COC(=O)[C@]12C[C@H](CC(=O)NCc3cccc4ccccc34)C(=O)N(CCC3=CCCCC3)C1=C[C@H](C(C)(C)C)O[C@@H]2C	87*	nt	nt	nt	nt	-8
C[C@@H]1CN([C@@H](C)CO)C(=O)Cc2cc(NC(=O)Nc3ccc4c(c3)OCO4)ccc2O[C@H]1CN(C)Cc1ccc(Cl)c(Cl)c1	57*[16.7 µM]	0	nt	-25[16.7 µM]	nt	-9
CCCCc1c(-c2ccccc2F)ncn1CCc1ccccc1OC	65*	nt	nt	nt	nt	64*
COC(=O)[C@@H](CC(C)C)NS(=O)(=O)N(Cc1ccccc1)[C@@H](CC(C)C)C(=O)OC	55*	-2	-1	0	-11	-31
CC(=O)N1[C@H](C(=O)NC2Cc3ccccc3C2)[C@@H](CO)[C@@H]2Cn3c(ccc(-c4ccncc4)c3=O)[C@@H]21	nt	-2	nt	nt	nt	0
C/C=C/c1cnc2c(c1)C(=O)N([C@H](C)CO)C[C@H](C)[C@H](CN(C)C(=O)NCCC)O2	-4[16.7 µM]	-6	nt	5[16.7 µM]	nt	16
COc1ccc2c(c1)-c1c(ssc1=S)C(C)(C)N2S(=O)(=O)c1ccc(C)cc1	72*	nt	1	nt	-3	-9
COCC(=O)Nc1ccc2c(c1)[C@H]1C[C@@H](CC(=O)NC3CCCCC3)O[C@H](CO)[C@H]1O2	0[16.7 µM]	1	nt	-12[16.7 µM]	nt	-3
O=C(Cc1cccnc1)N[C@H]1CC[C@@H](CCn2cc(Cc3ccccc3)nn2)O[C@H]1CO	-6[16.7 µM]	-1	nt	nt	nt	0
